# Assay outcomes (PubChem BioAssay)
# CXCR6 block: inhibitors of human CXCR6 receptor | O00574 | inhibition, % at 20 µM | hit rate 0.36% among 360,000 | CHO-K1 PathHunter CXCR6 beta-arrestin, luminescence; in the data active = inhibition above about 34%, passing the limit was not always enough;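 note: antagonist mode with CXCL16 agonist at 10 nM final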
# APJ agonist: activates the human apelin receptor APJ; CHO-K1 APJ PathHunter beta-arrestin, luminescence; 0% DMSO wells, 100% apelin; activation, % at 20 µM; hit rate 0.11% among 330,000;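 active = activation more than six SD over the plate average, tested at 20 µM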
# Target sequence (P35414 whole entry, looked up): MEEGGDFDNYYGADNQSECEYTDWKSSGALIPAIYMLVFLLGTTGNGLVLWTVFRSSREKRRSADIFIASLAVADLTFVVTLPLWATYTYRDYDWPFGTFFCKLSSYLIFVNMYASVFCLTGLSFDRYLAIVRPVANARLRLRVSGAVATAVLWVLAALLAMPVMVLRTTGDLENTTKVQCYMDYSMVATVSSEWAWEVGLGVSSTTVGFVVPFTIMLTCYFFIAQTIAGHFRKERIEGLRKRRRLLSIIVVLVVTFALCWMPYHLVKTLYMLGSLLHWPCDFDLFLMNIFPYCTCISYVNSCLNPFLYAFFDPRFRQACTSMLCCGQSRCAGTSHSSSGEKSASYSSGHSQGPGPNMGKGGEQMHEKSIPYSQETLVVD
#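 Assay system: CHO-K1 APJ beta-arrestin complementation cell line / Compound: single test compound dose, 20 µM final, 1% DMSO / Times: overnight seeding, 90 min compound at 25 °C, 1 h detection / Technique: beta-gal luminescence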
# EBI2 block: antagonists of human EBI2 receptor. inhibition, % at 5 µM. hit rate 0.81% among 360,000. P32249. EBI2 beta-arrestin recruitment, luminescence, 7a,25-OHC stimulated. AID 651636; in the data active = inhibition above about 38%;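 note: enzyme fragment complementation signal reports receptor beta-arrestin coupling in cells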
# CCR6 antagonist: CCR6 (human) receptor antagonism; P51684; inhibition, % at 20 µM; hit rate 0.49% among 340,000; CHO-K1 CCR6 PathHunter beta-arrestin, luminescence, CCL20-stimulated; AID 493098;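 active = compounds whose inhibition of the agonist-driven luminescence signal at 20 µM reaches about 50%, limit read from the data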;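 note: cells stimulated with CCL20 at 14 nM final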
# APJ antagonist: antagonists of human APJ apelin receptor. CHO-K1 APJ beta-arrestin complementation, luminescence. inhibition, % at 20 µM. hit rate 0.32% among 330,000. AID 2521;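 active = inhibition above about 40% at 20 µM, limit read from the data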;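 note: cells challenged with 10 nM apelin-13 agonist together with compound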
# HTR2A ag: activates the mouse 5-HT2A serotonin receptor. AID 624169. CHO-K1 mHTR2A beta-arrestin complementation, luminescence; percent of 30 µM serotonin response. activation, % at 7.6 µM. hit rate 0.66% among 360,000. P35363;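 active = activation above a run cutoff, the mean activation of all tested compounds plus 3 SD, cut at about 14% in these data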
# Hits are given with their value; n = inactive; x = no result shown. In the library only some 2.1% were active in any assay of this set; here they are far more common.
SMILES,CXCR6 block,APJ agonist,EBI2 block,CCR6 antagonist,APJ antagonist,HTR2A ag
COc1ccc(N2C(=O)CC(Cc3ccc(Br)cc3)C2=O)cc1 (centres undefined),n,n,n,n,n,n
CCCCCCCCCCCCCCC[C@@H](O)[C@@H](N)CO,n,x,n,67.5,x,n
Cn1nc(C(C)(C)C)cc1N1C(=O)CCC1(C)C(=O)Nc1ccc2ccccc2c1 (centres undefined),n,x,n,x,x,n
CC(=O)OCCNc1cc(SCc2ccco2)c2nonc2c1[N+](=O)[O-],50,x,n,75,x,n
CC(=O)c1ccc(N2CCN(C(=O)c3ccc4[nH]c(C)c(C)c4c3)CC2)cc1,n,n,n,n,n,n
Cc1ccccc1N1C(=O)CC(Sc2nnc(-c3ccccc3)o2)C1=O (centres undefined),51.6,n,n,x,n,n
COc1cc(/C=C(\C#N)c2nc3ccc(C)cc3[nH]2)cc([N+](=O)[O-])c1O,n,x,n,51,x,n
Cc1ccc(CN2CC(C(=O)NCC(=O)Nc3c(C)cccc3C)CC2=O)cc1 (centres undefined),n,n,n,n,n,n
O=C(O)c1ccc(CSc2nnc(-c3ccccc3Br)o2)cc1,n,n,n,n,n,16
N=C1S/C(=C\c2ccc(-c3cccc(Cl)c3)o2)C(=O)N1c1nccs1,54,x,67,82,x,n
O=[N+]([O-])c1ccc(OCC(O)CNCCNc2nccc(C(F)(F)F)n2)cc1 (centres undefined),n,n,n,n,n,n
COc1cc(/C=C/c2cc(OC(C)=O)c3ccccc3n2)c(OC(C)=O)c([N+](=O)[O-])c1,n,n,n,63.0,n,n
O=C(NCCOc1ccccc1)c1cc([N+](=O)[O-])ccc1N1CCOCC1,n,n,58.9,n,n,n
O=C(Nc1ccccc1)C1=C(c2ccccc2)S(=O)(=O)CCS1(=O)=O,n,x,n,51.5,x,n
COc1ccc(-c2nnc(N3CCCCC3)c3ccccc23)cc1,n,n,n,n,n,n
CCN(CC)CCN1C(=O)/C(=C\c2ccc(Cl)c([N+](=O)[O-])c2)SC1=Nc1ccc(OC)cc1,n,n,73,n,n,n
C/C(=N\Nc1ccc(C(=O)c2c(C)cc3ccccn23)cc1[N+](=O)[O-])c1ccc(O)cc1,47,n,n,n,n,n
O=C(c1ccco1)N(Cc1cccc(Cl)c1)C1CCS(=O)(=O)C1 (centres undefined),n,n,n,n,n,n
O=CNc1cc(-c2ccoc2)cn2c(-c3ccc(F)cc3)cnc12,n,x,n,x,x,n
C=CCN1[C@@H](Cc2ccccc2)COc2cc(N3CCSCC3)ccc2S1(=O)=O,n,x,n,x,x,n
CCN(CC)c1ccc(/C=C(/C#N)c2nc3ccc(C)cc3[nH]2)c(OC(C)C)c1,n,n,n,52,n,n
Cc1c(C(=O)Nc2nc3ccccc3[nH]2)oc2ccccc12,n,n,n,56.3,n,n
CC1(C)Cc2c(c(N3CCOCC3)nc3sc4c(NCc5ccccc5)nnnc4c23)CS1,n,n,76.4,n,n,n
CC1=C(O)C(=O)OC1c1c(Cl)cccc1Cl (centres undefined),n,n,n,n,n,n
Cc1ccc(S(=O)(=O)N2CCN(C(=O)COC(=O)c3ccccc3Cl)CC2)c(C)c1,n,n,n,n,n,17
SMILES,CXCR6 block,APJ agonist,EBI2 block,CCR6 antagonist,APJ antagonist,HTR2A ag
CN(Cc1ccccc1)C(=O)C1CCN(S(=O)(=O)c2cccc3nsnc23)CC1,n,n,n,n,n,n
O=C1C=CC(=O)N1c1ccccc1N1C(=O)C=CC1=O,72,x,n,108,x,n
Cc1ccc(C(=O)Nc2ccncc2)c(C)c1,n,n,n,n,n,n
O=[N+]([O-])c1ccc(Sc2cccc[n+]2[O-])c2nonc12,110,x,58,115,x,n
O=C(O)CC1(C(=O)O)CC2C=CC1C2 (centres undefined),n,x,n,x,x,n
COc1ccccc1CNc1nc(NCc2ccc3occc3c2)c2sccc2n1,n,x,n,x,x,n
O=C(Nc1ccc2c(c1)OCCO2)C(CCc1ccccc1)N1CCN(c2ccc(F)cc2)CC1 (centres undefined),n,x,n,x,x,n
CC1CC(C)CN(S(=O)(=O)N2CCCC(C(=O)NCc3ccccc3Cl)C2)C1 (centres undefined),n,n,n,56.0,n,n
COc1ccccc1CN1CC(C(=O)NCCc2ccc(C)o2)CCC1=O (centres undefined),n,n,n,n,n,n
Cc1n[nH]c(C)c1CN(C)C(=O)C1CCC(=O)N(CC2CCCCC2)C1 (centres undefined),n,n,n,n,n,n
CCOC(=O)c1c(N2C(=O)C=CC2=O)sc(C)c1C,61.0,n,n,x,n,n
CCCCOc1cccc(C(=O)NC(=S)Nc2cccc(C(F)(F)F)c2)c1,n,n,n,51.5,n,n
O=C(NCc1cccc(C(F)(F)F)c1)C1CC(c2ccc(C(F)(F)F)cc2)=NO1 (centres undefined),n,n,n,n,n,n
O=C(O)c1ccccc1NS(=O)(=O)c1cccc(-n2sc3ccccc3c2=O)c1,n,n,96.1,n,n,n
C=CCN1C(=O)C(=O)N(CC(=O)c2ccc3c(c2)CCCC3)C1=O,n,n,n,n,n,n
CN1/C(=C/C=C/c2n(C)c3cc([N+](=O)[O-])c([N+](=O)[O-])cc3[n+]2C)C(C)(C)c2ccccc21,48.5,x,n,x,x,n
Cc1cccc2c1NC(=O)/C2=C\C(=O)c1cccs1,n,n,43,n,n,n
COc1cc2c(cc1O)[C@@H]1Cc3cc(OC)c(OC)cc3C(C2)N1C,n,n,n,n,n,n
CCOc1ccccc1-c1c2cc(O)c(=O)cc-2oc2cc(O)c(O)cc12,n,x,n,56.0,x,n
Oc1c(Cl)cc(Cl)cc1CNc1ccc(Br)cn1,n,n,n,n,n,n
Cc1ccccc1C1=C/C(=C(\SS/C(C(=O)c2ccc(OCC(=O)O)c(Cl)c2Cl)=C2\C=C(c3ccccc3C)SS2)C(=O)c2ccc(OCC(=O)O)c(Cl)c2Cl)SS1,n,x,n,61.8,x,n
CCCCCCNC(=O)c1cn(CC)c2cc(N3CCN(C)CC3)c(F)cc2c1=O,n,n,45,n,n,n
CCN(CC)S(=O)(=O)c1ccc(NC(=O)[C@@H](NC(=O)c2cc(OC)cc(OC)c2)C(C)C)cc1,n,n,n,n,n,n
CCN(C(=O)COC(=O)c1cccnc1SC)C1CCCCC1,n,n,n,n,n,n
CCOC(=O)CC(NS(=O)(=O)c1ccc2[nH]cc(C(=O)O)c(=O)c2c1)c1ccc(OCC)c(OC)c1 (centres undefined),n,n,n,n,n,n
COc1cc(/C=C2\COC/C(=C\c3cc(OC)c(OC)c(OC)c3)C2=O)cc(OC)c1OC,39,x,45,55,x,n
CC1=NC(Nc2nc(C)c3ccccc3n2)=NC(C)(C)C1,n,x,n,58.1,x,n
